ChEMBL document CHEMBL3091395, “Discovery of Octahydroindenes as PAR1 Antagonists” (ACS Med Chem Lett, 2013)

Columns and labels:
[1] = target: T1, Proteinase-activated receptor 1 (Homo sapiens, UniProt P25116); test: Displacement of [3H]haTRAP from PAR1 in human platelet membranes after 60 mins by scintillation counting analysis; type: cell membranes
T1 sequence (P25116 whole entry): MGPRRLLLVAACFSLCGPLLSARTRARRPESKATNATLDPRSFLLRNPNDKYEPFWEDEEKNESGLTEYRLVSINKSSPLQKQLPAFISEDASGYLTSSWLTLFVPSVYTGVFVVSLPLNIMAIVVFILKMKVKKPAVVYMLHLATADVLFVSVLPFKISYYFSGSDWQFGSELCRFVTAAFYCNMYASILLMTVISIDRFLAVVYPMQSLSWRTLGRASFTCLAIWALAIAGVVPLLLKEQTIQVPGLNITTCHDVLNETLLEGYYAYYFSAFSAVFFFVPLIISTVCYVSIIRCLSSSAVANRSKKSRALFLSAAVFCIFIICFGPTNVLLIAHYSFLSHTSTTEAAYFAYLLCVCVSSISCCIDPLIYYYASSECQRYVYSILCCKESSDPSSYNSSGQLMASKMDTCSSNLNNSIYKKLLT
In short: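 Radioligand binding to PAR1 using a tritiated peptide ligand, phenylalanine-arginine-cyclohexylalanine-homoarginine-[³H]-tyrosine-NH₂, reported as IC50. Each value is the average of three measurements. Racemic mixtures were tested without separation. Vorapaxar, synthesized in-house, was included as the reference standard.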

[2] = Metabolic stability in human liver microsomes assessed as time when 50% of compound remains; type: ADME; settings: read-out: Time
[3] = Cytotoxicity against human HepG2 cells assessed as ATP contents at 30 uM after 24 hrs relative to control; type: cell-based; settings: read-out: Activity
In short: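 HepG2 cells were exposed to compound at 30 μM. Cellular ATP content was measured 24 h after compound addition and expressed as % of vehicle-treated control.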

[4] = Metabolic stability in rat liver microsomes assessed as time when 50% of compound remains; type: ADME; settings: read-out: Time

IC50 [1] | half-life [2] | half-life [4] | Compound | viability at 24 h, 30 µM [3]
43 nM |  |  | COC1(C)C[C@@H]2CCCC[C@@H]2[C@H]1/C=C/c1ccc(-c2cccc(F)c2)cn1 (mixture of isomers) | 
220 nM |  |  | OC1C[C@@H]2CCCC[C@@H]2[C@H]1/C=C/c1ccc(-c2cccc(F)c2)cn1 (mixture of isomers) | 
1100 nM |  |  | O=C1C[C@@H]2CCCC[C@@H]2[C@H]1/C=C/c1ccc(-c2cccc(F)c2)cn1 (racemic) | 
26 nM | 4.5 min | 3.4 min | Fc1cccc(-c2ccc(/C=C/[C@@H]3[C@H]4CCCC[C@H]4CC34OCCO4)nc2)c1 (racemic) | 97%
230 nM |  |  | NC1C[C@@H]2CCCC[C@@H]2[C@H]1/C=C/c1ccc(-c2cccc(F)c2)cn1 (mixture of isomers) | 
120 nM |  |  | CN(C)C(=S)OC1C[C@@H]2CCCC[C@@H]2[C@H]1/C=C/c1ccc(-c2cccc(F)c2)cn1 (mixture of isomers) | 
8.6 nM | 4.4 min | 6.7 min | O=C1NCC2(C[C@@H]3CCCC[C@@H]3[C@H]2/C=C/c2ccc(-c3cccc(F)c3)cn2)O1 (mixture of isomers) | 101%
33 nM |  |  | CC1(O)C[C@@H]2CCCC[C@@H]2[C@H]1/C=C/c1ccc(-c2cccc(F)c2)cn1 (mixture of isomers) | 
67 nM |  |  | COC1C[C@@H]2CCCC[C@@H]2[C@H]1/C=C/c1ccc(-c2cccc(F)c2)cn1 (mixture of isomers) | 
2100 nM |  |  | Fc1cccc(-c2ccc(/C=C/[C@H]3[C@H]4CCCC[C@H]4CC34OCCO4)nc2)c1 (racemic) | 
470 nM |  |  | Fc1cccc(-c2ccc(/C=C/[C@@H]3[C@H]4CCCC[C@@H]4CC34OCCO4)nc2)c1 (racemic) | 
67 nM |  |  | CC(=O)OC1C[C@@H]2CCCC[C@@H]2[C@H]1/C=C/c1ccc(-c2cccc(F)c2)cn1 (mixture of isomers) | 
2.7 nM | 4.3 min | 5.8 min | CC1(OC(N)=O)C[C@@H]2CCCC[C@@H]2[C@H]1/C=C/c1ccc(-c2cccc(F)c2)cn1 (mixture of isomers) | 99%

The remaining lines, values behind:

Compound | IC50 [1] | half-life [2] | half-life [4] | viability at 24 h, 30 µM [3]
Fc1cccc(-c2ccc(/C=C/[C@H]3C(OCc4ccccc4)C[C@@H]4CCCC[C@@H]43)nc2)c1 (mixture of isomers) | 280 nM |  |  | 
CN(C1C[C@@H]2CCCC[C@@H]2[C@H]1/C=C/c1ccc(-c2cccc(F)c2)cn1)S(C)(=O)=O (mixture of isomers) | 1.3 nM | 2.5 min | 2.2 min | 95%
O=C(Nc1ccccc1)OC1C[C@@H]2CCCC[C@@H]2[C@H]1/C=C/c1ccc(-c2cccc(F)c2)cn1 (mixture of isomers) | 360 nM |  |  | 
CCOC(=O)NC1C[C@@H]2CCCC[C@@H]2[C@H]1/C=C/c1ccc(-c2cccc(F)c2)cn1 (mixture of isomers) | 2000 nM |  |  | 
COC(=O)NC1C[C@@H]2CCCC[C@@H]2[C@H]1/C=C/c1ccc(-c2cccc(F)c2)cn1 (mixture of isomers) | 980 nM |  |  | 
CS(=O)(=O)NC1C[C@@H]2CCCC[C@@H]2[C@H]1/C=C/c1ccc(-c2cccc(F)c2)cn1 (mixture of isomers) | 50 nM | 273 min | 105 min | 
CCOC(=O)N[C@@H]1CC[C@@H]2[C@@H](C1)C[C@H]1C(=O)O[C@H](C)[C@H]1[C@H]2/C=C/c1ccc(-c2cccc(F)c2)cn1 [VORAPAXAR] | 1.1 nM | 83.2 min | 32.4 min | 102%
CC(C)(C)OC(=O)NC1C[C@@H]2CCCC[C@@H]2[C@H]1/C=C/c1ccc(-c2cccc(F)c2)cn1 (mixture of isomers) | 7800 nM |  |  | 
CS(=O)(=O)OC1C[C@@H]2CCCC[C@@H]2[C@H]1/C=C/c1ccc(-c2cccc(F)c2)cn1 (mixture of isomers) | 6.4 nM | 3.5 min | 6.5 min | 94%
CC(=O)NC1C[C@@H]2CCCC[C@@H]2[C@H]1/C=C/c1ccc(-c2cccc(F)c2)cn1 (mixture of isomers) | 53 nM |  |  | 
CC(=O)N(C)C1C[C@@H]2CCCC[C@@H]2[C@H]1/C=C/c1ccc(-c2cccc(F)c2)cn1 (mixture of isomers) | 5.4 nM | 5.6 min | 5.2 min | 98%
O=C(NC1C[C@@H]2CCCC[C@@H]2[C@H]1/C=C/c1ccc(-c2cccc(F)c2)cn1)C1CC1 (mixture of isomers) | 230 nM |  |  | 
